Measured values published in ChEMBL document CHEMBL1150247, “Structural determinants for affinity enhancement of a dual antagonist peptide entry inhibitor of human immunodeficiency virus type-1” (J Med Chem, 2008).
The source made the active and inactive calls. The calls are words filed in the database; no cut-off is given here.

Columns and labels:
[1] = Inhibition of HIV1 YU2 gp120 binding to immobilized CD4 by surface plasmon resonance method; parameters: species or system Human immunodeficiency virus 1
[2] = system: Human immunodeficiency virus 1; experiment: Antiviral activity against HIV1 BaL in CCR5 expressing P4 cells after 2 hrs; assay type: functional, organism-based; conditions: Human immunodeficiency virus 1, BaL, P4, 2 h
Procedure, shortened: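 P4-CCR5 cells (DMEM, 10% FBS, puromycin) seeded 1.2×10^4/well ~18 h ahead; exposed 2 h to HIV-1 BaL plus peptide, washed, cultured 46 more h; infection read by β-galactosidase reporter assay. Infectivity relative to mock-treated infected cells; IC50 from sigmoidal dose-response fit; two independent experiments combined.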

[3] = Cytotoxicity against CCR5 expressing human P4 cells after 2 hrs by MTT assay; assay type: cell-based; conditions: p4, 2 h
Procedure, shortened: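 P4-CCR5 cells seeded 4×10^4/well ~18 h ahead, exposed 2 h to varying peptide concentrations, washed, then viability by MTT; triplicate in two independent assays.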

[4] = Binding affinity to immobilized HIV1 YU2 gp120 by surface plasmon resonance method; parameters: species or system Human immunodeficiency virus 1
Procedure, shortened: (§1)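 YU2 gp120 (Drosophila S2-expressed, F105-affinity purified) amine-coupled to CM5 chip (~4000 RU); peptides in PBS injected at 15 μL/min, 5 min association, 5 min dissociation. Buffer and anti-IL5Rα 2B6R control-surface responses subtracted; kinetic constants fitted in BIAevaluation.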

[5] = Binding affinity to HIV1 YU2 gp120 by isothermal titration calorimetric method; parameters: species or system Human immunodeficiency virus 1
[6] = Inhibition of HIV1 YU2 gp120 binding to immobilized CD4 binding site specific b6 monoclonal antibody by surface plasmon resonance method; parameters: species or system Human immunodeficiency virus 1
[7] = Inhibition of HIV1 YU2 gp120 binding to immobilized CD4 binding site specific immunoglobulin G b12 monoclonal antibody by surface plasmon resonance method; parameters: species or system Human immunodeficiency virus 1
[8] = Inhibition of HIV1 YU2 gp120 binding to immobilized CD4 binding site specific F105 monoclonal antibody by surface plasmon resonance method; parameters: species or system Human immunodeficiency virus 1
[9] = Inhibition of HIV1 YU2 gp120 binding to immobilized CD4 induced 17b monoclonal antibody by surface plasmon resonance method; parameters: species or system Human immunodeficiency virus 1
[10] = system: Human immunodeficiency virus 1; experiment: Binding affinity to immobilized HIV1 YU2 gp120 upto 1 mM by surface plasmon resonance method; procedure, shortened: as §1

SMILES | IC50 [1] [nM] | IC50 [2] [nM] | Kd [4] [nM] | Kd [5] [nM] | IC50 [6] [nM] | IC50 [7] [nM] | IC50 [8] [nM] | IC50 [9] [nM] | Activity [10] | Activity [3]
CC[C@H](C)[C@H](NC(=O)[C@@H](N)CCCNC(=N)N)C(=O)N[C@@H](CC(N)=O)C(=O)N[C@@H](CC(N)=O)C(=O)N[C@H](C(=O)N1C[C@@H](n2cc(-c3ccccc3)nn2)C[C@H]1C(=O)N[C@@H](Cc1c[nH]c2ccccc12)C(=O)N[C@@H](CO)C(=O)N[C@@H](CCC(=O)O)C(=O)N[C@@H](C)C(=O)N[C@@H](CCSC)C(=O)N[C@@H](CCSC)C(=O)O)[C@@H](C)CC | 154 | 1400 | 23 | 33 | 106 | 162 | 109 | 172 | – | Non-toxic
CC[C@H](C)[C@H](NC(=O)[C@@H](N)CCCNC(=N)N)C(=O)N[C@@H](CC(N)=O)C(=O)N[C@@H](CC(N)=O)C(=O)N[C@H](C(=O)N1CCC[C@H]1C(=O)N[C@@H](Cc1c[nH]c2ccccc12)C(=O)N[C@@H](CO)C(=O)N[C@@H](CCC(=O)O)C(=O)N[C@@H](C)C(=O)N[C@@H](CCSC)C(=O)N[C@@H](CCSC)C(=O)O)[C@@H](C)CC [RINNIPWSEAMM] | 5400 | 48000 | 5000 | 2600 | 10000 | 8800 | 6400 | 7200 | – | Non-toxic
CC[C@H](C)[C@H](NC(=O)[C@@H](N)CCCNC(=N)N)C(=O)N[C@@H](CC(N)=O)C(=O)N[C@@H](CC(N)=O)C(=O)N[C@H](C(=O)N1C[C@@H](n2cc(C3(N)CCCCC3)nn2)C[C@H]1C(=O)N[C@@H](Cc1c[nH]c2ccccc12)C(=O)N[C@@H](CO)C(=O)N[C@@H](CCC(=O)O)C(=O)N[C@@H](C)C(=O)N[C@@H](CCSC)C(=O)N[C@@H](CCSC)C(=O)O)[C@@H](C)CC | – | – | – | – | – | – | – | – | inactive | –
CC[C@H](C)[C@H](NC(=O)[C@@H](N)CCCNC(=N)N)C(=O)N[C@@H](CC(N)=O)C(=O)N[C@@H](CC(N)=O)C(=O)N[C@H](C(=O)N1C[C@@H](n2cc(-c3ccc(CCc4ccccc4)cc3)nn2)C[C@H]1C(=O)N[C@@H](Cc1c[nH]c2ccccc12)C(=O)N[C@@H](CO)C(=O)N[C@@H](CCC(=O)O)C(=O)N[C@@H](C)C(=O)N[C@@H](CCSC)C(=O)N[C@@H](CCSC)C(=O)O)[C@@H](C)CC | 99 | 610000 | – | – | 85 | 65 | 23 | 129 | – | Non-toxic

Continued, in another order:

IC50 [1] [nM] | IC50 [2] [nM] | Kd [4] [nM] | Kd [5] [nM] | IC50 [6] [nM] | IC50 [7] [nM] | IC50 [8] [nM] | IC50 [9] [nM] | Activity [10] | SMILES | Activity [3]
146 | 418 | 9 | – | 235 | 191 | 137 | 177 | – | CCc1ccc(-c2cn([C@H]3C[C@@H](C(=O)N[C@@H](Cc4c[nH]c5ccccc45)C(=O)N[C@@H](CO)C(=O)N[C@@H](CCC(=O)O)C(=O)N[C@@H](C)C(=O)N[C@@H](CCSC)C(=O)N[C@@H](CCSC)C(=O)O)N(C(=O)[C@@H](NC(=O)[C@H](CC(N)=O)NC(=O)[C@H](CC(N)=O)NC(=O)[C@@H](NC(=O)[C@@H](N)CCCNC(=N)N)[C@@H](C)CC)[C@@H](C)CC)C3)nn2)cc1 | Non-toxic
67 | 156 | 12 | – | 136 | 117 | 76 | 94 | – | CC[C@H](C)[C@H](NC(=O)[C@@H](N)CCCNC(=N)N)C(=O)N[C@@H](CC(N)=O)C(=O)N[C@@H](CC(N)=O)C(=O)N[C@H](C(=O)N1C[C@@H](n2cc(-c3ccc(C)cc3)nn2)C[C@H]1C(=O)N[C@@H](Cc1c[nH]c2ccccc12)C(=O)N[C@@H](CO)C(=O)N[C@@H](CCC(=O)O)C(=O)N[C@@H](C)C(=O)N[C@@H](CCSC)C(=O)N[C@@H](CCSC)C(=O)O)[C@@H](C)CC | Non-toxic
